Columns and labels:
NCI-N87 [1] = assay: cells; assay type: functional, cell-based; conditions: Homo sapiens, NCI-N87, 72 h
NCI-H1975 [2] = assay: cells; assay type: functional, cell-based; conditions: Homo sapiens, NCI-H1975, 72 h
BT-474 [3] = assay: cells; assay type: functional, cell-based; conditions: Homo sapiens, BT-474, 72 h
cells = assay type: functional, cell-based; conditions: Homo sapiens, Calu-3, 72 h
A-431 [4] = assay: cells; assay type: functional, cell-based; conditions: Homo sapiens, A-431, 72 h
[5] = target: Receptor tyrosine-protein kinase erbB-2 (Homo sapiens, UniProt P04626); assay: Inhibition of HER2 (unknown origin) after 10 mins
Receptor tyrosine-protein kinase erbB-2, sequence (P04626 whole entry): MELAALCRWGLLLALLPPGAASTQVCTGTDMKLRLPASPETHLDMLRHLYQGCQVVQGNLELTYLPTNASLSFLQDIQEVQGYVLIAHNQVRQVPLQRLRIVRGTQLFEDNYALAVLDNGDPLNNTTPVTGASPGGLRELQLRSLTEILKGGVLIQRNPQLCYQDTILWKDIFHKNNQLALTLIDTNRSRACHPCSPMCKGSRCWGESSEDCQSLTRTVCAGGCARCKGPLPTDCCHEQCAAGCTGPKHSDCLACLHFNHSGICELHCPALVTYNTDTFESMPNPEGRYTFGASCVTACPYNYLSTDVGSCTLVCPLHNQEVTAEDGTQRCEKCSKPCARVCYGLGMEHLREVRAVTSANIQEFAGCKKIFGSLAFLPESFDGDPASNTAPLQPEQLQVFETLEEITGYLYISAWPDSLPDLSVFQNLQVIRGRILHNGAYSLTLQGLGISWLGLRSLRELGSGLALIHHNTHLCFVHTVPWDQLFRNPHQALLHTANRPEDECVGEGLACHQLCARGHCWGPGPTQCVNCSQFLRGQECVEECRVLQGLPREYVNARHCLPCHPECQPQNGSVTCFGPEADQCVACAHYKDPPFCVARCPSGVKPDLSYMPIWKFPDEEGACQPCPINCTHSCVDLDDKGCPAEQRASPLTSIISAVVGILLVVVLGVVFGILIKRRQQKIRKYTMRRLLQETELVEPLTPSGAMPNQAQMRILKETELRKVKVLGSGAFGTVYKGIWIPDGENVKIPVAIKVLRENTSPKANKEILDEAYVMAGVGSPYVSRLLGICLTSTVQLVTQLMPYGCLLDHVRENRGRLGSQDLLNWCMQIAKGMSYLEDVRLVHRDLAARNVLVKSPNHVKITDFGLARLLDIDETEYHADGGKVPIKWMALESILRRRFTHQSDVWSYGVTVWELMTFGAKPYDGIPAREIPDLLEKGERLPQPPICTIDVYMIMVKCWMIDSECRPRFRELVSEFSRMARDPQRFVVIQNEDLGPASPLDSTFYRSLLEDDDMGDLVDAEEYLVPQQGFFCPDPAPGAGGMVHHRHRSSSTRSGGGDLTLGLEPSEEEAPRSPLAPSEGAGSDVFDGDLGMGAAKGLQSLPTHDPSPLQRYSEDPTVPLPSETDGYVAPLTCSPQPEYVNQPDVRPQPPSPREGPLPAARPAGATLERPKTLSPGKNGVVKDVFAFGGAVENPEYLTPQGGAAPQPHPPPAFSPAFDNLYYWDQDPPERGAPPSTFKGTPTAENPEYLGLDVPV

[6] = target: T1, Epidermal growth factor receptor (Homo sapiens, UniProt P00533); assay type: cell-based, KB
T1 sequence (P00533 whole entry): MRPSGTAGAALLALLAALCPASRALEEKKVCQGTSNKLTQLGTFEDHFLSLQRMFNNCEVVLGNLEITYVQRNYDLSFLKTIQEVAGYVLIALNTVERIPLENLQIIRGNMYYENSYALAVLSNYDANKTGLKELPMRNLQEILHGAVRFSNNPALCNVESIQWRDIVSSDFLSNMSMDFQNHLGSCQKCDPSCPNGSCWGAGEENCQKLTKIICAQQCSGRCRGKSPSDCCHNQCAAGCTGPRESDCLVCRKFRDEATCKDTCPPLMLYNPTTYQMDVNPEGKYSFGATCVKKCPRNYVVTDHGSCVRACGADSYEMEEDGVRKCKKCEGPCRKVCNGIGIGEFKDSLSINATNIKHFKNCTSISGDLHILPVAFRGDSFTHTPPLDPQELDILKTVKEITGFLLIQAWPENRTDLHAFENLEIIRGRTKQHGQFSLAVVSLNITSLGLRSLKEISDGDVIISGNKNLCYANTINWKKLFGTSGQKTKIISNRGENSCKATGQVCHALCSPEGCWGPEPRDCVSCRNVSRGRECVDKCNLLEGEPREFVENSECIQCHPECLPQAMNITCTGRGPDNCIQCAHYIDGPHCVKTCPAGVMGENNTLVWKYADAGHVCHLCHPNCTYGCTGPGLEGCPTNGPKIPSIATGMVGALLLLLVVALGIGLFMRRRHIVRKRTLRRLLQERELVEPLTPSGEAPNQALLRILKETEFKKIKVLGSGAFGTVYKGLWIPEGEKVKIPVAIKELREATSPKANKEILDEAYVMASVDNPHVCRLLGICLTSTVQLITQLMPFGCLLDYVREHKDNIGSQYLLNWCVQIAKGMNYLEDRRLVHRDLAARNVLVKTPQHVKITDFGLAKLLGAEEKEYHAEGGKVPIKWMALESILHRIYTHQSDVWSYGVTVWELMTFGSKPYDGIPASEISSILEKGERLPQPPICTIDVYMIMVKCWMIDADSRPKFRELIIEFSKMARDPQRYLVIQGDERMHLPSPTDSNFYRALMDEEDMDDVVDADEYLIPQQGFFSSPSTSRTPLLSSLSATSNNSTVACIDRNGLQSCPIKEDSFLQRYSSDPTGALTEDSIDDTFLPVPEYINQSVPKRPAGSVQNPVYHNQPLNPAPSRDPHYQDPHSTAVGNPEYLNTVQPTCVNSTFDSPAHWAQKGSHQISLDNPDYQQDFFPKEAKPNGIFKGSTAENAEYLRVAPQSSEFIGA

[7] = target: T1, Epidermal growth factor receptor
NCI-N87 [8] = assay: Ratio of gefitinib IC50 to compound IC50 for human NCI-N87 cells; assay type: functional
Method in brief: (§1)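 MTT growth assay: cells in ATCC-recommended medium with 10% FBS, seeded at 5.0 × 10³ cells/well, adhered overnight at 37 °C, 5% CO₂. Compound added, then 72 h incubation. MTT added for 4 h. Absorbance read at 550 nm, corrected at 690 nm. IC₅₀ from nonlinear regression of concentration–response data. Ratio is the reference-drug IC₅₀ over the compound IC₅₀ from this assay.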

Calu-3 [9] = assay: Ratio of erlotinib IC50 to compound IC50 for human Calu3 cells; assay type: functional
Method in brief: as §1

A-431 [10] = assay: Ratio of erlotinib IC50 to compound IC50 for human A431 cells; assay type: functional
Method in brief: as §1

BT-474 [11] = assay: Ratio of erlotinib IC50 to compound IC50 for human BT474 cells; assay type: functional
Method in brief: as §1

NCI-H1975 [12] = assay: Ratio of gefitinib IC50 to compound IC50 for human NCI-H1975 cells; assay type: functional
Method in brief: as §1

BT-474 [13] = assay: Ratio of gefitinib IC50 to compound IC50 for human BT474 cells; assay type: functional
Method in brief: as §1

A-431 [14] = assay: Ratio of gefitinib IC50 to compound IC50 for human A431 cells; assay type: functional
Method in brief: as §1

NCI-H1975 [15] = assay: Ratio of erlotinib IC50 to compound IC50 for human NCI-H1975 cells; assay type: functional
Method in brief: as §1

Calu-3 [16] = assay: Ratio of gefitinib IC50 to compound IC50 for human Calu3 cells; assay type: functional
Method in brief: as §1

NCI-N87 [17] = assay: Ratio of erlotinib IC50 to compound IC50 for human NCI-N87 cells; assay type: functional
Method in brief: as §1

SMILES	IC50 (NCI-N87 [1]) [nM]	IC50 (NCI-H1975 [2]) [nM]	IC50 (BT-474 [3]) [nM]	IC50 (cells) [nM]	IC50 (A-431 [4]) [nM]	IC50 [5] [nM]	IC50 [6] [nM]	IC50 [7] [nM]	Ratio IC50 (NCI-N87 [8])	Ratio IC50 (Calu-3 [9])	Ratio IC50 (A-431 [10])	Ratio IC50 (BT-474 [11])	Ratio IC50 (NCI-H1975 [12])	Ratio IC50 (BT-474 [13])	Ratio IC50 (A-431 [14])	Ratio IC50 (NCI-H1975 [15])	Ratio IC50 (Calu-3 [16])	Ratio IC50 (NCI-N87 [17])
C#Cc1cccc(Nc2ncnc3cc4c(cc23)N(C(=O)/C=C/CN2CCCCC2C)CCO4)c1 (stereo not given)	270	1230	1150	950	690	290												
C#Cc1cccc(Nc2ncnc3cc4c(cc23)N(C(=O)/C=C/CN(CC)CC)CCO4)c1	150	680	550	350	190	250	42	5										
C#Cc1cccc(Nc2ncnc3cc4c(cc23)N(C(=O)/C=C/CN2CCN(C)CC2)CCO4)c1	220	1460	1330	2060	480	1110	780	16										
C#Cc1cccc(Nc2ncnc3cc4c(cc23)N(C(=O)/C=C/CN(C)C)CCO4)c1	46	300	240	140	230	250	46	3	22	6.6	3.3	> 42	33	1.5	2.4	18	7.1	> 210
C#Cc1cccc(Nc2ncnc3cc4c(cc23)N(C(=O)/C=C/CN2CCCCC2C)CCCO4)c1 (stereo not given)	> 10000	> 10000	> 10000	> 10000	> 10000		> 10000											
C#Cc1cccc(Nc2ncnc3cc4c(cc23)N(C(=O)/C=C/CN(CC)CC)CCCO4)c1	> 10000	> 10000	> 10000	> 10000	2160		> 10000											
C#Cc1cccc(Nc2ncnc3cc4c(cc23)N(C(=O)/C=C/CN(C)C)CCCO4)c1	> 10000	1860	> 10000	> 10000	1750		> 10000											
C#Cc1cccc(Nc2ncnc3cc4c(cc23)N(C(=O)/C=C/CN2CCC(C)CC2)CCO4)c1	250	890	1380	1670	400	330	82	5										

Now from value to molecule, other results behind:

IC50 (NCI-N87 [1]) [nM]	IC50 (NCI-H1975 [2]) [nM]	IC50 (BT-474 [3]) [nM]	IC50 (cells) [nM]	IC50 (A-431 [4]) [nM]	IC50 [5] [nM]	IC50 [6] [nM]	IC50 [7] [nM]	SMILES	Ratio IC50 (NCI-N87 [8])	Ratio IC50 (Calu-3 [9])	Ratio IC50 (A-431 [10])	Ratio IC50 (BT-474 [11])	Ratio IC50 (NCI-H1975 [12])	Ratio IC50 (BT-474 [13])	Ratio IC50 (A-431 [14])	Ratio IC50 (NCI-H1975 [15])	Ratio IC50 (Calu-3 [16])	Ratio IC50 (NCI-N87 [17])
160	870	870	550	340	290	42	4	C#Cc1cccc(Nc2ncnc3cc4c(cc23)N(C(=O)/C=C/CN2CCCCC2)CCO4)c1										
> 10000	> 10000	> 10000	> 10000	> 10000		> 10000		C#Cc1cccc(Nc2ncnc3cc4c(cc23)N(C(=O)/C=C/CN2CCOCC2)CCCO4)c1										
> 10000	> 10000	> 10000	> 10000	> 10000		> 10000		C#Cc1cccc(Nc2ncnc3cc4c(cc23)N(C(=O)/C=C/CN2CCN(C)CC2)CCCO4)c1										
> 10000	> 10000	> 10000	> 10000	> 10000		> 10000		C#Cc1cccc(Nc2ncnc3cc4c(cc23)N(C(=O)/C=C/CN2CCC(C)CC2)CCCO4)c1										
> 10000	8590	> 10000	> 10000	> 10000		> 10000		C#Cc1cccc(Nc2ncnc3cc4c(cc23)N(C(=O)/C=C/CN2CCCCC2)CCCO4)c1										
> 10000	1740	> 10000	> 10000	1820		> 10000		C#Cc1cccc(Nc2ncnc3cc4c(cc23)N(C(=O)/C=C/CN2CCCC2)CCCO4)c1										
600	770	1390	1010	530	930	640	12	C#Cc1cccc(Nc2ncnc3cc4c(cc23)N(C(=O)/C=C/CN2CCOCC2)CCO4)c1										
120	320	330	710	110	230	60	3	C#Cc1cccc(Nc2ncnc3cc4c(cc23)N(C(=O)/C=C/CN2CCCC2)CCO4)c1										

From ChEMBL document CHEMBL3112407 (Bioorg Med Chem Lett, 2014)
